The structures appear in SMILES notation. Active and inactive are the calls of the source. The rule behind the calls is not given here.

The test system of test [1] is THP-1. Nature of the test: Induction of cyp24A1 mRNA expression in human THP1 cells at 100 nM after 24 hrs by real-time PCR relative to 1-alpha,25-dihydroxyvitamin D3. It counts as functional. In short, it runs like this:
(§1)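 Cells seeded at 1 × 10⁴ per well and treated 24 h later with ethanol vehicle or 100 nM ligand for 24 h. Total RNA taken by a chloroform method, reverse-transcribed, and target mRNA quantified by SYBR Green real-time PCR, normalized to ACTIN mRNA. Culture media: HEK293 in DMEM 5% FBS; SW480 and HaCaT in DMEM 10% FBS; MG63 in MEM 10% FBS; THP-1 and U937 in RPMI1640 10% FBS; all at 37 °C, 5% CO₂.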
On the technique in general: Quantitative PCR measures a nucleic acid by following its amplification.

For test [2], the system named is SW480. The experiment in a line: Induction of cyp24A1 mRNA expression in human SW480 cells at 100 nM after 24 hrs by real-time PCR relative to 1-alpha,25-dihydroxyvitamin D3. It counts as functional. Summed up: as §1
In test [3] the target is T1, Vitamin D3 receptor (Homo sapiens, UniProt P11473).
T1 sequence (P11473 whole entry): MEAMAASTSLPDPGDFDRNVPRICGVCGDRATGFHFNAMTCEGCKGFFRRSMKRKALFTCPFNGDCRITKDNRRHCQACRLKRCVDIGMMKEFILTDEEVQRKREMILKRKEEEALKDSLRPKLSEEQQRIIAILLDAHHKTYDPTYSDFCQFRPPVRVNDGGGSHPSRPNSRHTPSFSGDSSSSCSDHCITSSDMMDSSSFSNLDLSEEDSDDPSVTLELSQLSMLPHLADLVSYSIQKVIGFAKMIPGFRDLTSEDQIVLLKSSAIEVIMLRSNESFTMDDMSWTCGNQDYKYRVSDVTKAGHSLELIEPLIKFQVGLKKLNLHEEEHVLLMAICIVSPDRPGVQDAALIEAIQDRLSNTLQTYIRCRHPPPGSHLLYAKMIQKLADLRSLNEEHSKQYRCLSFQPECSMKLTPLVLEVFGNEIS
The experiment in a line: Activation of human VDR expressed in HEK293 cells cotransfected CMX-GAL4-RXRalpha and 4-tk-LUC assessed as heterodimerization with RXRalpha by mammalian two-hybrid assay. It is filed as cell-based. In short, it runs like this:
(§2)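 HEK293 cells in DMEM with 5% FBS, per well: 50 ng TK-MH100(UAS)×4-LUC reporter, 10 ng pCMX-β-galactosidase, 15 ng pCMX-VP16-VDR, and 15 ng of a GAL4 fusion. The fusion was RXRα for heterodimerisation, SRC-1 for coactivator binding, N-CoR, or SMRT (NCoR2). Cells were treated across a concentration range. Luciferase was normalised to β-galactosidase.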

Test [4] addresses T1, Vitamin D3 receptor. The experiment in a line: Activation of human VDR expressed in HEK293 cells cotransfected CMX-GAL4-N-CoR and 4-tk-LUC assessed as inhibition of N-CoR binding to VDR by mammalian two-hybrid assay. It is filed as cell-based. Summed up:
as §2

Test [5] concerns the target T1, Vitamin D3 receptor. Nature of the test: Transactivation of human VDR expressed in HEK293 cells cotransfected with mouse VDRE, Tk-Sppx3-LUC reporter plasmid measured after 24 hrs by luciferase reporter assay. It is filed as cell-based. Summed up: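 HEK293 cells in DMEM with 5% FBS, calcium phosphate-transfected per well with 50 ng TK-Spp×3-LUC (mouse osteopontin VDRE), 10 ng pCMX-β-galactosidase, 15 ng pCMX-VDR and 15 ng pCMX-RXRα. Compounds were tested across a concentration range and cells harvested after 16–24 h. Luciferase was normalised to β-galactosidase. EC50 and efficacy relative to 1,25(OH)₂D₃.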
In general terms: A reporter such as luciferase makes a cellular process visible.

Test [6] concerns U-937. The experiment in a line: Induction of cathelicidine antimicrobial peptide mRNA expression in human U937 cells at 100 nM after 24 hrs by real-time PCR relative to 1-alpha,25-dihydroxyvitamin D3. It is filed as functional. Summed up:
as §1

The test system of test [7] is HaCaT. The experiment in a line: Induction of cyp24A1 mRNA expression in human HaCaT cells at 100 nM after 24 hrs by real-time PCR relative to 1-alpha,25-dihydroxyvitamin D3. It is filed as functional. Summed up: as §1
In test [8] the target is T2, Vitamin D3 receptor (Homo sapiens) (UniProt P11473).
T2 sequence (whole entry): T1 sequence (P11473 whole entry)
The following applies: HEK293, 10 to 1000 nM.

Test [9] concerns the target T1, Vitamin D3 receptor. Nature of the test: Activation of human VDR expressed in HEK293 cells cotransfected CMX-GAL4-SRC1 and 4-tk-LUC assessed as SRC1 interaction with AF2 surface of VDR by mammalian two-hybrid assay. It counts as cell-based. Summed up: as §2
Test [10] deals with MG-63. Nature of the test: Induction of cyp24A1 mRNA expression in human MG63 cells at 100 nM after 24 hrs by real-time PCR relative to 1-alpha,25-dihydroxyvitamin D3. It is filed as functional. Summed up:
as §1

The test system of test [11] is THP-1. Nature of the test: Induction of cathelicidine antimicrobial peptide mRNA expression in human THP1 cells at 100 nM after 24 hrs by real-time PCR relative to 1-alpha,25-dihydroxyvitamin D3. It counts as functional. In short, it runs like this:
as §1

Test [12] relates to HEK293. Nature of the test: Induction of cyp24A1 mRNA expression in HEK293 cells at 100 nM after 24 hrs by real-time PCR. It counts as functional, cell-based. The following applies: Homo sapiens. Summed up:
as §1

For test [13], the system named is SW480. Nature of the test: Induction of TRPV6 mRNA expression in human SW480 cells at 100 nM after 24 hrs by real-time PCR relative to 1-alpha,25-dihydroxyvitamin D3. It is filed as functional. In short, it runs like this: as §1
Test [14] addresses T1, Vitamin D3 receptor. The experiment in a line: Displacement of [3H]-1,25(OH)2D3 from GST-fused human VDR-LBD expressed in Escherichia coli BL21. In short, it runs like this:
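hVDR-LBD (aa 140–427) as a GST fusion from E. coli BL21 sonicated lysate, 1 μg in pH 7.5 Tris/KCl/DTT/CHAPS buffer with BSA. Ligand in EtOH was preincubated 30 min at RT. [26,27-methyl-³H]-1,25(OH)₂D₃ was then added for 20 h at 4 °C. Free ligand was removed with dextran-coated charcoal and centrifugation, and bound radioactivity counted. IC50 from at least two triplicate runs.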

Test [15] concerns U-937. The experiment in a line: Induction of cyp24A1 mRNA expression in human U937 cells at 100 nM after 24 hrs by real-time PCR relative to 1-alpha,25-dihydroxyvitamin D3. It counts as functional. In short, it runs like this: as §1
Test [16] concerns the target T1, Vitamin D3 receptor. Nature of the test: Activation of human VDR expressed in HEK293 cells cotransfected CMX-GAL4-NCoR2 and 4-tk-LUC assessed as inhibition of NCoR2 binding to VDR by mammalian two-hybrid assay. It is filed as cell-based. Summed up:
as §2

The test system of test [17] is HaCaT. The experiment in a line: Induction of cathelicidine antimicrobial peptide mRNA expression in human HaCaT cells at 100 nM after 24 hrs by real-time PCR relative to 1-alpha,25-dihydroxyvitamin D3. It is filed as functional. In short, it runs like this:
as §1

For test [18], the system named is HEK293. The experiment in a line: Induction of cyp24A1 mRNA expression in HEK293 cells at 100 nM after 24 hrs by real-time PCR relative to 1-alpha,25-dihydroxyvitamin D3. It counts as functional, Homo sapiens. In short, it runs like this:
as §1

The subject of test [19] is U-937. The experiment in a line: Induction of cathelicidine antimicrobial peptide mRNA in human U937 cells at 100 nM after 24 hrs by real-time PCR relative to skin cells. It counts as functional. Summed up:
(§3)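 THP-1 and U937 cells were grown in RPMI1640 with 10% FBS and penicillin/streptomycin at 37 °C under 5% CO₂, and plated at 1 × 10⁴ cells/well. After 24 h, cells got an ethanol control, 100 nM 1,25(OH)₂D₃ or 100 nM analogue for 24 h. RNA was extracted by a chloroform method and reverse-transcribed. CAMP was measured by SYBR Green real-time PCR, normalized to ACTIN mRNA and compared with 1,25(OH)₂D₃.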

In test [20] the test system is THP-1. The experiment in a line: Induction of cathelicidine antimicrobial peptide mRNA expression in human THP1 cells at 100 nM after 24 hrs by real-time PCR relative to skin cells. It is filed as functional. Summed up: as §3
Test [21] deals with T2, Vitamin D3 receptor (Homo sapiens). Nature of the test: Inhibition of 1,25(OH)2D3-induced transactivation of human VDR expressed in HEK293 cells cotransfected with mouse VDRE, Tk-Sppx3-LUC reporter plasmid measured after 24 hrs by luciferase reporter assay. It is filed as cell-based. In short, it runs like this:
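HEK293 cells in DMEM with 5% FBS were calcium-phosphate cotransfected with TK-Spp×3-LUC reporter, pCMX-β-galactosidase, pCMX-VDR and pCMX-RXRα. Cells were then exposed to a range of test concentrations together with 10 nM 1,25(OH)₂D₃. Harvest came 16–24 h later, with luciferase normalized to β-galactosidase.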

Broadly, the EC50 is the concentration at which the effect is half-maximal. For orientation: IC50 means the concentration needed to halve the response being measured. In the case of `C=C1[C@H](O)CC(=C/C=C2\CCC[C@]3(C)[C@@H]([C@H](C)CC#C[C@@H](O)C45CC6CC(CC(C6)C4)C5)CC[C@@H]23)C[C@H]1O`, the Activity in test [1] is given as 70%; in test [2] it was 50%; in test [6], 125%; in test [7], 30%; in [10], 50%; in test [11] it was 105%. For the same compound, the results for the Activity in test [13], in test [15] and in test [17] were 65%, 85% and 60%, respectively. The EC50 worked out at 0.6 nM in [3]; 0.4 nM in test [4]; 0.07 nM in test [5]; 1.5 nM in test [9]; 0.5 nM in [16]. The inhibition result in [8] is “inactive”. For the same compound, the outcome in test [12] was Active. Moreover, in test [14], the IC50 was determined as 0.5 nM.

`C=C1[C@H](O)CC(=C/C=C2\CCC[C@]3(C)[C@@H]([C@H](C)CC#C[C@H](O)CC45CC6CC(CC(C6)C4)C5)CC[C@@H]23)C[C@H]1O`: the Activity is on record as 10% in test [1]; 10% in test [2]; 75% in test [6]; 45% in test [18]; 10% in [7]; 50% in [10]. For the same compound, the Activity in test [11] is on record as 74%; in [13], 40%; in test [15], 50%; in [17], 20%. Further, the 50% effective concentration (EC50) worked out at 2.3 nM in test [3]; 3.7 nM in test [4]; 1.5 nM in test [5]; 6.5 nM in [9]; 2.4 nM in test [16]. Further, the “fold change (FC)” value in [19] and in test [20] was 3.5 throughout. Besides, the inhibition result in test [8] is “Active”. The compound also displayed an IC50 in test [14] of 13 nM.

In the case of `C=C1[C@H](O)CC(=C/C=C2\CCC[C@]3(C)[C@@H]([C@H](C)CC#C[C@@H](O)CC45CC6CC(CC(C6)C4)C5)CC[C@@H]23)C[C@H]1O`, the Activity was 10% in test [1]; 10% in [2]; 65% in [6]; 30% in test [18]; 10% in [7]; 50% in test [10]. For the same compound, the Activity in test [11] is reported as 55%; in test [13] it was 35%; in [15] it was 50%; in test [17], 15%. Also, the concentration for a half-maximal effect (EC50) came to 0.8 nM in test [3]; 1.8 nM in test [4]; 1.1 nM in [5]; 13.5 nM in [9]; 2.8 nM in [16]. Further, the “fold change (FC)” value in test [19] and in test [20] was 3.5 throughout. Also, the inhibition result in [8] is “Active”. This compound also registered an IC50 in test [14] of 12 nM.

In the case of `C=C1/C(=C\C=C2/CCC[C@]3(C)[C@@H]([C@H](C)CCCC(C)(C)O)CC[C@@H]23)C[C@@H](O)C[C@@H]1O`, in test [12], the result was Active.

For the compound `C=C1[C@H](O)CC(=C/C=C2\CCC[C@]3(C)[C@@H]([C@H](C)CC#C[C@H](O)C45CC6CC(CC(C6)C4)C5)CC[C@@H]23)C[C@H]1O`, the Activity came to 1% in test [1]; 32% in [2]; 30% in [6]; 15% in test [18]; 22% in test [7]; 5% in [10]. Also, the Activity was found to be 20% in [11], 30% in test [13], 1% in test [15] and 15% in test [17]. The EC50 in [3] is 4.4 nM; in [4] it was 4 nM; in [5] it was 6.6 nM; in test [9], 15 nM; in test [16] it was 4.1 nM. Moreover, the inhibition result in test [8] is “Active”. This compound also came in with an IC50 in test [14] of 12 nM.

Take `C=C1[C@H](O)CC(=C/C=C2\CCC[C@]3(C)[C@@H]([C@H](C)/C=C/C[C@H](O)C45CC6CC(CC(C6)C4)C5)CC[C@@H]23)C[C@H]1O`: in test [21], the inhibition entry is “Dose-dependent effect”.

Source of the values: ChEMBL document CHEMBL3259615, “Combination of triple bond and adamantane ring on the vitamin D side chain produced partial agonists for vitamin D receptor” (J Med Chem, 2014).
